Assay results taken from ChEMBL document CHEMBL2429803, “Animal toxicity of hairpin pyrrole-imidazole polyamides varies with the turn unit” (J Med Chem, 2013).
Activity calls are given as the source filed them. No cut-off for these calls is given here.

Experiments:
[1] = tested on: LNCaP; assay: Induction in p21 level in human LNCAP cells after 72 hrs by RT-PCR analysis; format: functional, cell-based
How it was run: (§1)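 LNCaP cells, 50 000 per well, adhered 36–48 h, then treated with 1, 3 or 10 μM for 72 h. Total RNA extracted on columns and transcripts quantified by RT-qPCR.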

[2] = tested on: LNCaP; assay: Cytotoxicity against human LNCAP cells after 72 hrs by WST-1 assay; format: functional, cell-based
How it was run: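 LNCaP cells seeded at 5000–7500 per well and left to adhere 36–48 h. Compound added in fresh medium for 72 h. Metabolic activity read by WST-1 and IC50 derived from the dose–response. Biological triplicates.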

[3] = tested on: Mus musculus; assay: Toxicity in C57BL/6J mouse assessed as morbidity at 1 mg/kg, sc administered every 3 days for a cycle of 3 injections; format: organism-based; design: dose 1 mg/kg, route subcutaneous; details: in vivo, 72 h
How it was run: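 Male C57BL/6J mice, 3 per group, given 1 mg/kg sc every 3 days. Weight recorded on injection days. Watched for signs of duress. Humane end point was visible duress or weight loss over 15% of starting body weight.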

[4] = tested on: Mus musculus; assay: Acute toxicity in C57BL/6J mouse at 1 to 10 mg/kg, sc after 9 days; format: organism-based; design: dose 1-10 mg/kg, route subcutaneous; details: in vivo, 216 h
How it was run: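 Single sc injection in male 8-week-old C57BL/6J mice (1, 3 or 10 mg/kg in 25% DMSO/saline; n = 4 per group), followed for 9 days with daily weighing, then sacrifice. Toxicity was assessed by blinded histopathology of two mice per group and by blinded serum ALT, AST, total bilirubin, BUN and creatinine from retroorbital blood of all mice.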

[5] = tested on: Mus musculus; assay: Acute toxicity in C57BL/6J mouse assessed as lesions in pancreas at 1 to 10 mg/kg, sc after 9 days; format: organism-based; design: dose 1-10 mg/kg, route subcutaneous; details: in vivo, 216 h
How it was run: (§2)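 Male C57BL/6J mice, 8 weeks old, received a single sc dose (1, 3 or 10 mg/kg in 25% DMSO/saline, n = 4 per group) and were sacrificed after 9 days. Two representative animals per group were fixed in 10% formalin. Cecum, duodenum, heart, ileum, kidney, liver, lung, pancreas, spleen and stomach were examined blind by a veterinary pathologist and lesions graded mild, moderate or severe.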

[6] = tested on: LNCaP; assay: Antitumor activity against human LNCAP cells xenografted in NSG immunocompromised mouse model assessed as tumor growth inhibition at 1 mg/kg, sc administered once every 3 days for a cycle of six injections measured 2 days post last injection relative to control; format: functional; details: route subcutaneous
How it was run: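 Male NSG mice engrafted in the left flank with 2.5 million LNCaP cells in 1:1 media/matrigel. Treatment began at ~200 mm3 (0.5 × L × W2): 1 mg/kg sc in 20% DMSO/normal saline, or vehicle alone, every 3 days for six injections, 14 mice per group. Sacrificed 2 days after the last dose. Tumor weights compared with vehicle (T/C).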

[7] = tested on: Mus musculus; assay: Acute toxicity in C57BL/6J mouse assessed as lesions in GI tract at 1 to 10 mg/kg, sc after 9 days; format: organism-based, Gastrointestinal tract; design: dose 1-10 mg/kg, route subcutaneous; details: in vivo, 216 h; how it was run: as §2
[8] = tested on: Mus musculus; assay: Toxicity in NSG immunocompromised mouse model xenografted with human LNCAP cells assessed as weight loss at 1 mg/kg, sc administered once every 3 days for a cycle of six injections; format: organism-based; design: dose 1 mg/kg, route subcutaneous; details: in vivo, 72 h
How it was run: (§3)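 Male NSG mice engrafted in the left flank with 2.5 million LNCaP cells in 1:1 media/matrigel; dosing began at ~200 mm3 tumours (0.5 × L × W2). Compound or vehicle given sc in 20% DMSO/normal saline once every 3 d for six injections, n = 14 per group; weight and general health checked daily, sacrifice 2 days after final injection.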

[9] = tested on: Mus musculus; assay: Acute toxicity in C57BL/6J mouse assessed as lesions in stomach at 1 to 10 mg/kg, sc after 9 days; format: organism-based; design: dose 1-10 mg/kg, route subcutaneous; details: in vivo, 216 h; how it was run: as §2
[10] = tested on: LNCaP; assay: Induction in GADD45A level in human LNCAP cells after 72 hrs by RT-PCR analysis; format: functional, cell-based; how it was run: as §1
[11] = Metabolic stability in human liver microsomes after 1 hr by LC/MS/MS analysis in presence of NADPH; format: ADME, Microsome; details: read-out: Stability
How it was run: (§4)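 Compound incubated at 37 °C for 60 min with 1 mg/mL human or mouse liver microsomes in 100 mM KH2PO4, 3 mM MgCl2, pH 7.4, with 2 mM NADPH or without it. Stopped with ice-cold methanol, then precipitate removed. Analyzed by LC/MS/MS as % remaining versus time zero. Duplicates.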

[12] = tested on: Mus musculus; assay: Toxicity in C57BL/6J mouse assessed as total WBC count at 1 mg/kg, sc administered once every 3 days for a cycle of six injections measured 2 days post last injection; format: organism-based; design: dose 1 mg/kg, route subcutaneous; details: in vivo, 48 h
How it was run: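 Male C57BL/6J mice, blood taken by retroorbital bleed before dosing; after 1 week recovery, sc injections once every 3 d in 20% DMSO:normal saline, six injections; bled again at end point (2 days after final injection). K2EDTA blood sent for hematology (WBC, RBC, hemoglobin, neutrophils, lymphocytes); n = 5, mean with std.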

[13] = tested on: Mus musculus; assay: Acute toxicity in C57BL/6J mouse assessed as ALT level at 3 mg/kg, sc after 9 days; format: organism-based; design: dose 3 mg/kg, route subcutaneous; details: in vivo, 216 h
How it was run: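 Male C57BL/6J mice, 8 weeks old, acclimated 3 days, then given a single sc injection of 1, 3 or 10 mg/kg in 25% DMSO/saline (4 per group). Weighed daily for 9 days, then sacrificed. Serum taken by retroorbital bleed and spun at 6000 rpm for 5 min. ALT, AST, total bilirubin, BUN and creatinine measured by an outside lab, blinded.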

[14] = Metabolic stability in human liver microsomes after 1 hr by LC/MS/MS analysis; format: ADME, Microsome; details: read-out: Stability; how it was run: as §4
[15] = tested on: Mus musculus; assay: Toxicity in C57BL/6J mouse assessed as weight loss at 1 mg/kg, sc administered every 3 days for a cycle of 3 injections; format: organism-based; design: dose 1 mg/kg, route subcutaneous; details: in vivo, 72 h
How it was run: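 8-week-old male C57BL/6J mice, acclimated 3 days, groups of three, dosed sc in 25% DMSO/saline vehicle once every 3 days, sacrificed 2 days after the last injection. Body weight recorded on injection days and at end point; humane end point set at visible duress or >15% loss of original body weight.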

[16] = Metabolic stability in mouse liver microsomes after 1 hr by LC/MS/MS analysis in presence of NADPH; format: ADME, Microsome; details: read-out: Stability; how it was run: as §4
[17] = tested on: Mus musculus; assay: Acute toxicity in C57BL/6J mouse assessed as lesions in heart at 1 to 10 mg/kg, sc after 9 days; format: organism-based; design: dose 1-10 mg/kg, route subcutaneous; details: in vivo, 216 h; how it was run: as §2
[18] = tested on: LNCaP; assay: Induction in cellular p53 level in human LNCAP cells at 10 uM after 72 hrs by ELISA; format: functional, cell-based
How it was run: (§5)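 LNCaP cells treated 72 h at 10 μM. DMSO vehicle and 1 μM doxorubicin for 24 h served as controls. RPB1 measured with an RPB1-specific ELISA and total p53 with a pan-p53 ELISA. Biological triplicates.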

[19] = tested on: Mus musculus; assay: Toxicity in C57BL/6J mouse assessed as total RBC count at 1 mg/kg, sc administered once every 3 days for a cycle of six injections measured 2 days post last injection; format: organism-based; design: dose 1 mg/kg, route subcutaneous; details: in vivo, 48 h
How it was run: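 Five male C57BL/6J mice bled retroorbitally into K2EDTA tubes at baseline. After 1 week of recovery they were given 1 mg/kg sc in 20% DMSO/saline every 3 days for six injections, then bled again at the end point. Hematology (WBC, RBC, hemoglobin, neutrophils, lymphocytes) measured externally. Mean of five animals, ± std.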

[20] = Metabolic stability in mouse liver microsomes after 1 hr by LC/MS/MS analysis; format: ADME, Microsome; details: read-out: Stability; how it was run: as §4
[21] = tested on: LNCaP; assay: Induction in IGFBP3 level in human LNCAP cells after 72 hrs by RT-PCR analysis; format: functional, cell-based; how it was run: as §1
[22] = tested on: Mus musculus; assay: Toxicity in NSG immunocompromised mouse model xenografted with human LNCAP cells assessed as distress at 1 mg/kg, sc administered once every 3 days for a cycle of six injections; format: organism-based; design: dose 1 mg/kg, route subcutaneous; details: in vivo, 72 h; how it was run: as §3
[23] = tested on: LNCaP; assay: Genotoxicity in human LNCAP cells assessed as DNA strand breaks at 10 uM after 48 hrs by comet assay; format: toxicity, cell-based
How it was run: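 LNCaP cells, 100 000 per well, adhered 36–48 h, then treated 48 h at 10 μM (5 μM doxorubicin for 4 h as control). Alkaline comet assay imaged at 10× by confocal microscopy. More than 100 comets scored per condition. Damage reported as % DNA in tail.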

[24] = tested on: LNCaP; assay: Reduction in cellular RPB1 level in human LNCAP cells at 10 uM after 72 hrs by ELISA; format: functional, cell-based; how it was run: as §5
[25] = tested on: Mus musculus; assay: Acute toxicity in C57BL/6J mouse assessed as lesions in lungs at 1 to 10 mg/kg, sc after 9 days; format: organism-based; design: dose 1-10 mg/kg, route subcutaneous; details: in vivo, 216 h; how it was run: as §2

With `CC(=O)N[C@H](CCNC(=O)c1cc(NC(=O)c2cc(NC(=O)c3cc(NC(=O)c4nccn4C)cn3C)cn2C)cn1C)C(=O)Nc1cn(C)c(C(=O)Nc2cc(C(=O)Nc3cc(C(=O)Nc4cc(C(=O)NCCCN(C)CCCNC(=O)c5cccc(C(=O)O)c5)n(C)c4)n(C)c3)n(C)c2)n1` the Activity [1] was “Dose-dependent effect”, the Activity [2] was “Dose-dependent effect” and the IC50 [2] was 2.1 µM. The Activity [3] was “Non-toxic”, the Activity [4] was “Non-toxic” and the Activity [5] was “Non-toxic”. The T/C [6] was 52.4%, the Activity [7] was “Non-toxic” and the Activity [8] was “Non-toxic”. The Activity [9] was “Non-toxic”, the Activity [10] was “Dose-dependent effect” and the remaining at 1 h [11] was over 90%. The Activity [12] was “Non-toxic”, the Activity [13] was 29 U/L and the remaining at 1 h [14] was over 90%. For the same molecule, the Activity [15] was “Non-toxic”, the remaining at 1 h [16] was over 90% and the Activity [17] was “Non-toxic”. The Activity [18] was “Active”, the Activity [19] was “Non-toxic” and the remaining at 1 h [20] was over 90%. For the same molecule, the Activity [21] was “Dose-dependent effect”, the Activity [22] was “Non-toxic” and the Activity [23] was “Non-toxic”. The Activity [24] was “Active” and the Activity [25] was “Non-toxic”.
